The text below walks through data of ChEMBL document CHEMBL2331506, “Design, synthesis, antiviral and cytostatic evaluation of novel isoxazolidine nucleotide analogues with a carbamoyl linker” (Bioorg Med Chem, 2013).

The source made the active and inactive calls. No rule for the calls is given here.

The subject of one data set is MDCK. The data set can be described thus: Cytotoxicity against dog MDCK cells assessed as alteration of cell morphology up to 100 uM by microscopic analysis. The format is cell-based, Canis lupus familiaris. In outline: (§1)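 Uninfected host-cell cultures were exposed to compound and examined by microscopy. Cytotoxicity was expressed as the minimum cytotoxic concentration (MCC) causing a microscopically detectable alteration of normal cell morphology.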

The nature of data set [1]: Cytotoxicity against cat CRFK cells assessed as alteration of cell morphology up to 100 uM by microscopic analysis. Type of data set: cell-based, Felis catus. In outline: as §1
In the next data set the test system is Vero. The data set can be described thus: Cytotoxicity against african green monkey Vero cells assessed as alteration of cell morphology up to 100 uM by microscopic analysis. The format is cell-based. The settings on record: chlorocebus sabaeus. In outline:
as §1

Another data set concerns HeLa. In words: Cytotoxicity against human HeLa cells assessed as alteration of cell morphology up to 100 uM by microscopic analysis. Type of data set: cell-based. In outline: as §1
A further data set deals with HEL. In words: Cytotoxicity against human HEL cells assessed as alteration of cell morphology up to 100 uM by microscopic analysis. The format is cell-based. In outline:
as §1

Data set [2] has as its system Human immunodeficiency virus 2. The data set can be described thus: Antiviral activity against Human immunodeficiency virus 2 ROD infected in human CEM cells assessed as reduction of virus-induced giant cell formation at 250 uM after 4 to 5 days. Type of data set: functional, organism-based. The note with it: CCRF-CEM. In outline:
(§2)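 CEM cells at 3 × 10^5 cells/mL were infected with HIV at 100 CCID50 per mL in the presence of compound dilutions. They were held 4–5 days at 37 °C in humidified CO2. Syncytium (giant cell) formation was scored microscopically, and EC50 was taken as the concentration inhibiting giant cell formation by 50%.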

The test system of data set [3] is Human immunodeficiency virus 1. In words: Antiviral activity against Human immunodeficiency virus 1 3B infected in human CEM cells assessed as reduction of virus-induced giant cell formation at 250 uM after 4 to 5 days. The format is functional, organism-based. The settings on record: CCRF-CEM. In outline:
as §2

For the next data set, the system named is Feline coronavirus. In words: Antiviral activity against Feline coronavirus infected in cat CRFK cells assessed as reduction of virus-induced cytopathogenicity at 250 uM. The format is functional, organism-based.
In the next data set the test system is Felid alphaherpesvirus 1. In words: Antiviral activity against Feline herpes virus infected in cat CRFK cells assessed as reduction of virus-induced cytopathogenicity at 250 uM. The format is functional, organism-based.
The next data set deals with Influenza B virus. The data set can be described thus: Antiviral activity against Influenza B virus infected in dog MDCK cells assessed as reduction of virus-induced cytopathogenicity at 250 uM. Type of data set: functional, organism-based. Summed up:
(§3)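 Confluent cell monolayers were infected with 100 CCID50 of virus while exposed to varying compound concentrations. Cytopathicity was scored once it was complete in untreated infected controls. EC50 was taken as the concentration that reduced virus-induced cytopathogenicity by 50%.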

In data set [4] the test system is Influenza A virus. In words: Antiviral activity against Influenza A virus H3N2 infected in dog MDCK cells assessed as reduction of virus-induced cytopathogenicity at 250 uM. The format is functional, organism-based. Summed up: as §3
Data set [5] concerns Influenza A virus. The data set can be described thus: Antiviral activity against Influenza A virus H1N1 infected in dog MDCK cells assessed as reduction of virus-induced cytopathogenicity at 250 uM. Type of data set: functional, organism-based. Summed up:
as §3

In another data set the test system is Punta Toro virus. The data set can be described thus: Antiviral activity against Punta Toro virus infected in african green monkey Vero cells assessed as reduction of virus-induced cytopathogenicity at 250 uM. The format is functional, organism-based. Summed up:
(§4)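 Confluent monolayers (HEL fibroblasts, Vero, or HeLa cells as listed) were infected with 100 CCID50 of virus in the presence of varying compound concentrations. Virus-induced cytopathicity or plaque formation was scored once cytopathicity was complete in untreated infected controls. EC50 was taken as the concentration reducing cytopathogenicity or plaque formation by 50%.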

For the next data set, the system named is Sindbis virus. The data set can be described thus: Antiviral activity against Sindbis virus infected in african green monkey Vero cells assessed as reduction of virus-induced cytopathogenicity at 250 uM. The format is functional, organism-based. In outline: as §4
A further data set relates to Coxsackievirus B4. The data set can be described thus: Antiviral activity against Coxsackievirus B4 infected in african green monkey Vero cells assessed as reduction of virus-induced cytopathogenicity at 250 uM. The format is functional, organism-based. Summed up: as §4
Data set [6] deals with Mammalian orthoreovirus 1. The data set can be described thus: Antiviral activity against Reovirus 1 infected in african green monkey Vero cells assessed as reduction of virus-induced cytopathogenicity at 250 uM. Type of data set: functional, organism-based. In outline: as §4
The next data set concerns Human respirovirus 3. The data set can be described thus: Antiviral activity against Parainfluenza virus 3 infected in african green monkey Vero cells assessed as reduction of virus-induced cytopathogenicity at 250 uM. The format is functional, organism-based. In outline: as §4
Data set [7] concerns Respiratory syncytial virus. In words: Antiviral activity against Respiratory syncytial virus long infected in human HeLa cells assessed as reduction of virus-induced cytopathogenicity at 250 uM. Type of data set: functional, organism-based. In outline: as §4
For data set [8], the system named is Vesicular stomatitis virus. In words: Antiviral activity against Vesicular stomatitis virus infected in human HeLa cells assessed as reduction of virus-induced cytopathogenicity at 250 uM. Type of data set: functional, organism-based. In outline:
as §3

Data set [9] has as its system Human alphaherpesvirus 1. The data set can be described thus: Antiviral activity against thymidine kinase-deficient, ACV-resistant Herpes simplex virus 1 KOS infected in human HEL cells assessed as reduction of virus-induced cytopathogenicity at 250 uM. Type of data set: functional, organism-based. Summed up: as §3
For data set [10], the system named is Vesicular stomatitis virus. In words: Antiviral activity against Vesicular stomatitis virus infected in human HEL cells assessed as reduction of virus-induced cytopathogenicity at 250 uM. The format is functional, organism-based. Summed up: as §3
The next data set has as its system Human alphaherpesvirus 2. The data set can be described thus: Antiviral activity against Herpes simplex virus 2 G infected in human HEL cells assessed as reduction of virus-induced cytopathogenicity at 250 uM. The format is functional, organism-based. The settings on record: strain G. Summed up: as §4
Data set [11] relates to Human alphaherpesvirus 1. The data set can be described thus: Antiviral activity against Herpes simplex virus 1 KOS infected in human HEL cells assessed as reduction of virus-induced cytopathogenicity at 250 uM. The format is functional, organism-based. In outline:
as §4

On to `CCOP(=O)(OCC)[C@@H]1C[C@H](C(=O)Nc2ccc(Br)cc2)ON1C` (mixture of isomers), for which the Activity entry (in the data set with MDCK; in [1]; in the data set with Vero; in the data set on HeLa; with HEL) was “Non-toxic” in each case. Besides, the inhibition entry (in data set [2]; in data set [3]; in the data set on Feline coronavirus; in the data set on Felid alphaherpesvirus 1; in the data set with Influenza B virus; in the data set on Influenza A virus [4]) was “inactive” each time. The inhibition result (with Influenza A virus [5]; with Punta Toro virus; in the data set with Sindbis virus; in the data set with Coxsackievirus B4; in [6]; in the data set on Human respirovirus 3) was “inactive” in each case. In addition, the inhibition entry (in data set [7]; in [8]; with Human alphaherpesvirus 1 [9]; in [10]; with Human alphaherpesvirus 2; in the data set on Human alphaherpesvirus 1 [11]) was “inactive” throughout.
In the case of `CCOP(=O)(OCC)[C@@H]1C[C@H](C(=O)Nc2cccc(OC)c2)ON1C` (mixture of isomers), the Activity result (with MDCK; in data set [1]; in the data set with Vero; in the data set on HeLa; in the data set on HEL) was “Non-toxic” throughout. Also, the inhibition result (in data set [2]; in data set [3]; in the data set with Feline coronavirus; in the data set on Felid alphaherpesvirus 1; in the data set on Influenza B virus; with Influenza A virus [4]) was “inactive” each time. Besides, the inhibition result (in the data set with Influenza A virus [5]; with Punta Toro virus; in the data set on Sindbis virus; with Coxsackievirus B4; in data set [6]; in the data set with Human respirovirus 3) was “inactive” each time. Moreover, the inhibition entry (in data set [7]; in data set [8]; in the data set on Human alphaherpesvirus 1 [9]; in [10]; in the data set on Human alphaherpesvirus 2; in the data set on Human alphaherpesvirus 1 [11]) was “inactive” in each case.
In the case of `CCOP(=O)(OCC)[C@@H]1C[C@H](C(=O)Nc2cccc(Cl)c2)ON1C` (mixture of isomers), the Activity result (in the data set on MDCK; in data set [1]; in the data set with Vero; with HeLa; in the data set with HEL) was “Non-toxic” throughout. Moreover, the inhibition entry (in data set [2]; in data set [3]; in the data set with Feline coronavirus; in the data set on Felid alphaherpesvirus 1; in the data set with Influenza B virus; in the data set on Influenza A virus [4]) was “inactive” in each case. For the same molecule, the inhibition entry (in the data set on Influenza A virus [5]; in the data set on Punta Toro virus; in the data set on Sindbis virus; with Coxsackievirus B4; in data set [6]; in the data set with Human respirovirus 3) was “inactive” in each case. Also, the inhibition entry (in data set [7]; in [8]; in the data set on Human alphaherpesvirus 1 [9]; in [10]; in the data set on Human alphaherpesvirus 2; in the data set with Human alphaherpesvirus 1 [11]) was “inactive” each time.
On to `CCOP(=O)(OCC)[C@H]1C[C@H](C(=O)Nc2cc(OC)cc(OC)c2)ON1C` (mixture of isomers), for which the Activity entry (with MDCK; in data set [1]; with Vero; in the data set with HeLa; in the data set with HEL) was “Non-toxic” each time. Further, the inhibition result (in [2]; in data set [3]; in the data set on Feline coronavirus; in the data set on Felid alphaherpesvirus 1; with Influenza B virus; in the data set on Influenza A virus [4]) was “inactive” each time. Further, the inhibition result (with Influenza A virus [5]; with Punta Toro virus; in the data set with Sindbis virus; in the data set with Coxsackievirus B4; in [6]; with Human respirovirus 3) was “inactive” throughout. Moreover, the inhibition result (in [7]; in data set [8]; in the data set on Human alphaherpesvirus 1 [9]; in data set [10]; in the data set with Human alphaherpesvirus 2; in the data set with Human alphaherpesvirus 1 [11]) was “inactive” each time.
`CCOP(=O)(OCC)[C@@H]1C[C@H](C(=O)Nc2ccc(F)cc2)ON1C` (mixture of isomers): the Activity result (in the data set on MDCK; in [1]; in the data set on Vero; in the data set on HeLa; in the data set on HEL) was “Non-toxic” each time. Moreover, the inhibition entry (in data set [2]; in [3]; in the data set with Feline coronavirus; in the data set with Felid alphaherpesvirus 1; in the data set with Influenza B virus; with Influenza A virus [4]) was “inactive” each time. Also, the inhibition entry (in the data set on Influenza A virus [5]; in the data set on Punta Toro virus; with Sindbis virus; in the data set on Coxsackievirus B4; in [6]; with Human respirovirus 3) was “inactive” each time. Besides, the inhibition result (in [7]; in data set [8]; in the data set with Human alphaherpesvirus 1 [9]; in data set [10]; with Human alphaherpesvirus 2; with Human alphaherpesvirus 1 [11]) was “inactive” each time.
For the molecule `CCOP(=O)(OCC)[C@H]1C[C@H](C(=O)Nc2ccc(C#N)cc2)ON1C` (racemic), the Activity entry (in the data set with MDCK; in [1]; with Vero; in the data set on HeLa; in the data set with HEL) was “Non-toxic” throughout. The inhibition result (in [2]; in data set [3]; in the data set with Feline coronavirus; in the data set on Felid alphaherpesvirus 1; in the data set with Influenza B virus; in the data set with Influenza A virus [4]) was “inactive” throughout. Besides, the inhibition result (in the data set with Influenza A virus [5]; in the data set on Punta Toro virus; with Sindbis virus; in the data set on Coxsackievirus B4; in data set [6]; in the data set with Human respirovirus 3) was “inactive” in each case. The inhibition result (in data set [7]; in data set [8]; in the data set on Human alphaherpesvirus 1 [9]; in data set [10]; with Human alphaherpesvirus 2; in the data set with Human alphaherpesvirus 1 [11]) was “inactive” in each case.
